This is a sample that favours compounds with a hit; in the whole collection about 3% have one here.
TAAR1 antagonist: antagonists of human TAAR1 | CHO RD-HGA16 TAAR1, Fluo-8 calcium fluorescence, antagonist | inhibition, % at 3 µM | 360,000 compounds, 1.5% hits | AID 624466;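 active means inhibition above a per-plate cutoff, the mean inhibition of test compounds on that plate plus 3 SD, cut at about 49% in these data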;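 further: 0% = DMSO plus EC80 beta-PEA response and 100% = DMSO alone without agonist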
Target sequence (Q96RJ0 whole entry, looked up): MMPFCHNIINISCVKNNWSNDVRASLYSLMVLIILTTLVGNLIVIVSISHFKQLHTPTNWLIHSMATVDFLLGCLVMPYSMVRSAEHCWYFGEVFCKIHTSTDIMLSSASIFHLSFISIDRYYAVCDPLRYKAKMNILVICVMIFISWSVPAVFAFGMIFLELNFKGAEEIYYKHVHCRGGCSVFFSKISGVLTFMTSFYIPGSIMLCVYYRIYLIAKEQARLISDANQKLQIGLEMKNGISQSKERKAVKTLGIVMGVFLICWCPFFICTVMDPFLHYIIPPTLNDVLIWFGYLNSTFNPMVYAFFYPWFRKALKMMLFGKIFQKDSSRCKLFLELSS
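Test system – hTAAR1-expressing CHO RD-HGA16 cells, Gα16-coupled · Also added – β-PEA at EC80 concentration, post-compound challenge · Compound – 3 µM, single point · Incubation – dye loading 75 min at 37 °C, then 30 min room temperature · Measured by – Fluo-8 intracellular calcium dye fluorescence, real-time kinetic reads · Benchmarks – vehicle and agonist controls · Replicates – singlicate, one well per test compound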
TAAR1 agonist: agonists of human TAAR1 | 360,000 compounds, 0.99% hits | activation, % at 3 µM | CHO RD-HGA16 TAAR1, Fluo-8 calcium fluorescence; vehicle wells 0%, saturating PEA agonist 100% | Q96RJ0;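 active means activation above the mean activation of all test compounds in the run plus 3 SD, cut at about 38% in these data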
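Test system: RD-HGA16 (CHO) cells co-expressing Gα16 and hTAAR1 / Benchmarks: DMSO vehicle as 0%, PEA at EC100 as 100% / Repeats: no replicates (n 1) / Measure: % activation from peak over basal fluorescence ratio, DMSO-to-PEA scaled / Timing: 17-24 h plating, Fluo-8 75 min 37 °C, 30 min RT / Technique: kinetic Fluo-8 calcium fluorescence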
M4 PAM: positive allosteric modulators of human muscarinic M4 receptor. AID 624126. activation, % at 3 µM. CHO-K1 hM4/Gqi5, Fluo-8 calcium fluorescence, ACh EC20; 0% = ACh EC20, 100% = maximal ACh. 360,000 compounds, 0.4% hits;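 active means activation above its plate's cutoff, the mean activation of sample wells plus 3 SD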
CHRM4 agonist: agonists of human muscarinic M4 receptor (CHRM4); P08173; CHO-K1 hM4/Gqi5, Fluo-8 calcium fluorescence; vehicle 0%, full acetylcholine response 100%; activation, % at 3 µM; 360,000 compounds, 0.14% hits;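 active means activation above the run mean over all test wells plus 3 SD, cut at about 32% in these data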;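 further: peak over basal fluorescence ratio per well then scaled between controls; 0% = DMSO wells and 100% = acetylcholine at EC100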
CHRM4 antagonist: blocks acetylcholine activation of human M4 receptor. P08173. inhibition, % at 3 µM. CHO-hM4 cells, ACh EC80, Fluo-8 calcium fluorescence. 360,000 compounds, 0.73% hits;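 active means inhibition above its plate's cutoff, the mean inhibition of sample wells plus 3 SD, cut at about 27% in these data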;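 further: 0% = acetylcholine EC80 with DMSO and 100% = DMSO without agonist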
Numbers without * were called inactive; / = no result shown.

SMILES | TAAR1 antagonist | TAAR1 agonist | M4 PAM | CHRM4 agonist | CHRM4 antagonist
O=C1CC(N2CCC(n3c(=O)[nH]c4ccccc43)CC2)C(=O)N1Cc1ccccc1 (stereo not given) | 11 | 11 | 5 | 9 | 7
Fc1ccc(C(OCCN2CCCC2)c2ccc(F)cc2)cc1 | 3 | 12 | -35 | 7 | 30*
CCOC(=O)[C@]12Cc3cc(Cl)ccc3[C@H]1N(C1CCCCC1)C(=O)c1ccccc12 | / | / | 1 | -2 | 30*
COc1ccccc1CNCCc1ccc(F)cc1 | -9 | 41* | 0 | 1 | 6
O=C(NCCN1CCC2(CC1)C(=O)NCN2c1ccccc1)c1cccnc1Cl | -3 | 0 | / | / | /
Cc1ccc(N2C(=O)NC(=O)/C(=C/C=C/c3ccco3)C2=O)cc1 | 51* | 37 | 5 | 1 | 9
C=CCC1(Nc2ccccc2)CC(C)N(C)CC1C (stereo not given) | -14 | 3 | -51 | 1 | 49*
CCN(CC)c1ccc(/C=C2/C(=O)NC(=O)N(CC3CCCO3)C2=O)cc1 (stereo not given) | 13 | 42* | -6 | 1 | 11
Cc1ccc(OC(=O)N(C)C[C@@H]2OCc3ccccc3-c3c(n(C)c4ccccc34)C(=O)N([C@H](C)CO)C[C@H]2C)cc1 | 8 | 8 | / | / | /
Cc1ccc(-c2cc(-c3ccc(C)cc3)[n+](-c3ccc(C(=O)[O-])cc3)c(-c3ccc(C)cc3)c2)cc1 | 1 | 1 | 4 | 0 | -1
O=[N+]([O-])c1ccc(N2CCCCCC2)c2nonc12 | 66* | 162* | -19 | 144* | 38*
O=C(CN1CCOCC1)NCC(=O)Nc1ccc(Br)cc1C(=O)c1ccccc1 | 21 | 2 | -6 | 0 | 11
CCOC(=O)[C@]12Cc3cc(Cl)ccc3[C@H]1N(C(C)C)C(=O)c1ccccc12 | 8 | -2 | 16 | -2 | 1
C=CCN1Cc2ccccc2-n2nncc2C1 | -4 | 1 | 8 | 0 | 4
O=[N+]([O-])c1ccc(N2CCCNCC2)c2ncccc12 | 8 | 3 | -48 | 1 | 27*
C#CCN(C)[C@H](C)Cc1ccccc1 | -19 | 8 | -4 | 0 | -7
COc1ccc(CNCCc2c(C)[nH]c3ccc(OC(F)(F)F)cc23)c(OC)c1 | 36 | 54* | -12 | 40* | 29*
COC(=O)C1C(c2ccccc2)CC2CCC1N2C (stereo not given) | -15 | 1 | / | / | /
CCOC(=O)c1ccccc1C(=O)OCC | -2 | -1 | -2 | 0 | -2
O=C(CCCN1CCC(n2c(=O)[nH]c3ccccc32)CC1)c1ccc(F)cc1 | -16 | 0 | -17 | 5 | 27*
COC(=O)NC(=C(Cl)Cl)P(=O)(c1ccccc1)c1ccccc1 | -5 | 12 | 31* | 1 | 3
N[C@@H](Cc1ccccc1)C(=O)N1C[C@H]2C[C@@H](C1)c1cccc(=O)n1C2 | -14 | 1 | -16 | 0 | 92*
C=CCn1c(O)c(C=NC2CCN(Cc3ccccc3)CC2)c(=O)[nH]c1=O | -13 | 2 | 12* | 1 | -7
CCC(C(=O)N1C[C@H]2C[C@@H](C1)c1cccc(=O)n1C2)c1ccccc1 (stereo not given in full) | -4 | 1 | -7 | 1 | 3
Cc1cc(Cl)ccc1C(=O)C1CCCN(C2CCSCC2)C1 (stereo not given) | 0 | 3 | -24 | 2 | 33*
SMILES | TAAR1 antagonist | TAAR1 agonist | M4 PAM | CHRM4 agonist | CHRM4 antagonist
NCCc1ccc(OCc2ccccc2)c(OCc2ccccc2)c1 | 46 | 55* | 8 | 34* | 21
CC(C)CN1Cc2ccccc2-n2nncc2C1 | 0 | 2 | 0 | 0 | 3
N=C(N)c1c(O)n(C2CCCCC2)c(=O)n(C2CCCCC2)c1=O | 18 | 46* | 9 | 2 | -2
O=c1[nH]c(O)c(C=Nc2ccc(Cl)c(C(F)(F)F)c2)c(=O)[nH]1 | 9 | 0 | -16 | 0 | 34*
O=c1[nH]c2ccccc2n1C1CCN(C(c2nnnn2-c2ccc3c(c2)OCCO3)C2CC2)CC1 (stereo not given) | 62* | 15 | -11 | 22 | 21
O=C1NC(=O)C(C2CCCCCC2)C(=O)N1 | -18 | 1 | 12 | 1 | -18
CC(C)(C)n1nnnc1C(c1ccnc2ccccc12)N1CCC2(CC1)C(=O)NCN2c1ccccc1 (stereo not given) | -4 | 4 | -6 | 2 | 0
CCOP(=S)(OCC)SCSP(=S)(OCC)OCC | 9 | 3 | 9 | -1 | 13
Cc1ccc(-c2cc(-c3ccc(C)cc3)[n+](-c3ccccc3)c(-c3ccc(C)cc3)c2)cc1 | / | / | -21 | 30 | 65*
c1ccc(-c2cc(-c3ccccc3)[n+](-c3ccccc3)c(-c3ccccc3)c2)cc1 | 72* | 7 | -41 | 11 | 73*
CC(C)CC12CN3CCN(CC(C3)/C1=N/O)C2 | -5 | 4 | -3 | 0 | 5
CCOC(=O)c1cccc(-[n+]2c(-c3ccccc3)cc(-c3ccccc3)cc2-c2ccccc2)c1 | -9 | 10 | -11 | 3 | 27*
CCOC(=O)C1SC2(C(F)(F)F)CC1(O)c1c(C)cc(C)nc1O2 (stereo not given) | -26 | 13 | 45* | -2 | -16
O=c1[nH]c2ccccc2n1C1CCN(C(c2ccccc2)c2nnnn2-c2ccc3c(c2)OCCO3)CC1 (stereo not given) | 62* | 22 | -6 | 21 | 34*
CN(C)c1ccc(-[n+]2c(-c3ccccc3)cc(-c3ccccc3)cc2-c2ccccc2)cc1 | 34 | 13 | -21 | 18 | 56*
O=[N+]([O-])c1ccc(N2CCCCC2)c2ncccc12 | 3 | 0 | 1 | 0 | 3
COc1cccc(C(=O)NCCN2CCC3(CC2)C(=O)NCN3c2ccccc2)c1 | 5 | 10 | / | / | /
N#CC1c2ccccc2-n2nncc2CN1Cc1cc(Cl)cc(Cl)c1 (stereo not given) | 7 | 4 | -10 | 7 | 20
Cc1cc(N2CCNC[C@@H]2C)ccc1N1CCN[C@@H](C)C1 | 9 | 0 | / | / | /
COc1ccc(C(=O)C2CCCN(CC3CCCCC3)C2)cc1OC (stereo not given) | -12 | 2 | -11 | 1 | 34*
Cc1ccc2nc(-c3ccc(CN4CCC(n5c(=O)[nH]c6cc(Cl)ccc65)CC4)cc3)c(-c3ccccc3)nc2c1 | 21 | 0 | / | / | /
O=C(O)C(O)(c1ccccc1)C1CCCC1 (stereo not given) | -19 | 9 | 3 | 1 | -5
O=c1[nH]c2cc(Cl)ccc2n1C1CCN(Cc2ccc(-c3nc4ccccc4nc3-c3ccccc3)cc2)CC1 | -13 | 0 | / | / | /
CN1C2CCC1CC(OC(=O)c1ccc(Cl)cc1)(C(=O)O)C2 (stereo not given) | 3 | 9 | 29* | 1 | 16

High-throughput results as filed in PubChem.
